Screening data from PubChem.
MC4R antag cAMP – blocks human MC4R cAMP signaling | P32245 | MC4R-expressing cells, MTII-stimulated cAMP, LANCE TR-FRET | inhibition, % at 6.5 µM | 360,000 tested, 0.48% active;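 active means inhibition above its plate's cutoff, the mean of tested wells on that plate plus 3 SD, cut at about 29% in these data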
Target sequence (P32245 whole entry, looked up): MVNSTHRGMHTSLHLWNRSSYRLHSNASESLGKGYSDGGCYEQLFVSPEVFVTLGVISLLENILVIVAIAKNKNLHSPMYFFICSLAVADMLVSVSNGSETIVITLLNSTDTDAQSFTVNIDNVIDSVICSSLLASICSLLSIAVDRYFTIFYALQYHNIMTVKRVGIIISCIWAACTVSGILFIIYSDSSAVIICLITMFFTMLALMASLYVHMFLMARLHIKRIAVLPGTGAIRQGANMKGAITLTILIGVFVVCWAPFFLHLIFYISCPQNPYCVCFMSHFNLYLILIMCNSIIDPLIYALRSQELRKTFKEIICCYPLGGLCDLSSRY
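Assay system: human MC4R-expressing U2OS cells; reagent: Melanotan II stimulation of cells; dosing: 6.5 µM single dose; timing: compound 30 min, challenge 1 h, detection 1 h; signal: TR-FRET cAMP assay; replicates: one well per compound, no replicates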
H9c2 TAG inh – reduces triacylglycerol accumulation in H9c2 cells; Nile Red lipid (TAG) fluorescence; cells loaded with 200 µM oleic acid; inhibition, % at 12.5 µM; 230,000 tested, 0.66% active; AID 651582;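 active means pattern-corrected inhibition of lipid staining of at least 50% with the nuclear-stain viability signal not falling by more than 50%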
NTR1 agonist – agonists of human neurotensin receptor NTR1 | P30989 | activation, % at 20 µM | NTR1-U2OS beta-arrestin-GFP spot imaging, agonist mode | 330,000 tested, 0.17% active | AID 493036;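 active means activation at or above 40% of the spot to cytoplasm intensity ratio, with at least 20 cells analyzed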
aDG glyco up – alpha-DG glycosylation activation; Pro5-aDG cells, alpha-DG glycosylation AlphaScreen (IIH6); 0% Pro5, 100% B10-LARGE cell signal; 360,000 tested, 0.22% active; activation, % at 10 µM;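 active means activation of at least 8% versus controls, or a plate z-score of at least 8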;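 further: Pro5 are CHO cells carrying HIG-tagged alpha-DG that lacks glycosylation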
MC4R barr agon – activates human MC4R beta-arrestin recruitment; U2OS MC4R beta-arrestin complementation, luminescence; percent of melanotan II response, DMSO zero; activation, % at 8.9 µM; 360,000 tested, 0.98% active;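 active means activation above a per-plate cutoff, the mean activation of sample wells on that plate plus 3 SD, cut at about 8% in these data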
TbMetRS inhib – blocks T. brucei methionyl-tRNA synthetase activity; purified T. brucei MetRS, ATP depletion, Kinase-Glo luminescence; inhibition, % at 11.9 µM; 360,000 tested, 0.4% active; AID 624268;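 active means inhibition above a per-plate cutoff of the control wells' mean inhibition plus 3 SD, cut at about 5.5% in these data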
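System: purified T. brucei MetRS enzyme / Detection: Kinase-Glo luciferase luminescence reporting remaining unconsumed ATP / Medium: HEPES buffer with MgCl2, KCl, DTT, spermine, BSA, pyrophosphatase / Replication: singlicate, one well per compound / Evaluation: percent inhibition relative to median high and low control wells / Schedule: 2 h aminoacylation at 25 °C after 15 min preincubation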
Numbers stand for hits; n = inactive; x = no result given. An excerpt weighted towards active compounds, which were near 2.4% of everything screened.

SMILES	MC4R antag cAMP	H9c2 TAG inh	NTR1 agonist	aDG glyco up	MC4R barr agon	TbMetRS inhib
O=C1Nc2ccc(Br)cc2/C1=C/C(=O)c1ccc2c(c1)OCO2	n	n	55	n	n	n
CCOC(=O)CNC(=O)CSc1nnc(C)c(=O)[nH]1	n	x	n	n	n	n
O=C(Nc1ccccc1O)c1cccc(S(=O)(=O)Nc2ccccc2O)c1	n	n	n	n	n	6.3
N#CCOC(=O)[C@H](Cc1c[nH]c2ccccc12)NS(=O)(=O)c1ccc(Cl)cc1	34	x	n	n	n	n
COc1ccc(/C(C)=N/N=C(N)N)c(O)c1	n	n	n	n	n	n
NC(c1cccc(F)c1)c1nc(-c2ccc(Cl)cc2)cs1 (centres undefined)	n	n	x	n	n	n
COc1ccc(NC(=O)C2Cc3c(-c4ccc(Cl)cc4)ccnc3O2)cc1OC (centres undefined)	n	n	x	n	n	n
CCOC(=O)c1cnn(-c2nc(-c3ccc(C)cc3)cs2)c1C(F)(F)F	n	n	x	n	n	n
c1cncc(-c2ccc3ncnc(NCc4ccc5c(c4)OCO5)c3c2)c1	n	n	n	n	n	n
O=C(Nc1ccc2ccccc2c1)c1ccccc1Cl	n	n	x	n	n	n
CCOc1cc(/C=C2/C(=O)ON=C2C)ccc1OCc1ccccc1F	n	x	75	n	n	n
COc1cc(OC)nc(Nc2nc(C(N)Cc3ccccc3)cs2)n1 (centres undefined)	n	n	x	n	n	n
O=C(Nc1cnn(Cc2ccc(F)cc2)c1)c1cc2nc(-c3ccco3)cc(C(F)(F)F)n2n1	n	n	n	n	9.2	n
O=C1NC[C@@H](Cc2ccc(O)cc2)N(CCCCC2CCCCC2)C1=O	x	x	x	n	x	n
COc1cccc(C(C)(O)c2nc(-c3ccc(N(C)C)cc3)cs2)c1 (centres undefined)	n	n	x	n	n	n
O=C(CSc1ccc(-c2ccc(-n3cccn3)cc2)nn1)Nc1ccccc1F	n	n	n	n	11	n
COc1cc(NC(=O)c2cc([N+](=O)[O-])ccc2NC(=O)CNCc2ccccn2)cc(OC)c1	n	x	n	n	n	n
O=C(O)c1cccc(N2C(=O)C=CC2=O)c1	n	n	x	n	n	n
COc1ccc(/C=N/NC(=O)c2ccc(Cl)cc2)cc1Cn1cc(Cl)cn1	n	n	n	n	8.7	n
Cc1ccccc1C1c2[nH]c3ccccc3c2C[C@H]2C(=O)N(C3CCN(Cc4ccccc4)CC3)CC(=O)N12 (some centres undefined)	n	x	n	n	n	n
N#C/C(=C\c1c[nH]c2ccc(Br)cc12)c1ccccn1	n	x	51	n	n	n
Oc1ccccc1C(Nc1nccs1)c1ccc2cccnc2c1O (centres undefined)	n	52	n	n	n	n
CCCCCCCCCCCCCCCC[N+](C)(C)CCN(Cc1ccc(OC)cc1)c1ncccn1	42.9	n	n	n	11.8	n
CCOc1ccc(C2CC(c3ccc(CC)cc3)n3nc(N)nc3N2)cc1 (centres undefined)	n	x	n	n	n	n
Cc1ccc([C@@H]2CC(=O)[C@@H]3CN(S(=O)(=O)c4ccc(C)cc4)[C@H](c4ccc(Cl)cc4)C[C@@H]3N2S(=O)(=O)c2ccc(Cl)cc2)cc1	n	n	x	n	n	n
SMILES	MC4R antag cAMP	H9c2 TAG inh	NTR1 agonist	aDG glyco up	MC4R barr agon	TbMetRS inhib
COc1ccc(CC(N)c2csc(NC(=O)c3cc(C(C)(C)C)nn3Cc3ccccc3)n2)cc1 (centres undefined)	n	111.5	x	n	n	n
CC(=O)C[C@@H]1SC[C@H](c2ccccc2)N1S(=O)(=O)c1ccc(C)cc1	x	x	x	n	x	n
Cc1cc(C)cc(C(O)c2ncc(-c3ccccc3F)[nH]2)c1 (centres undefined)	n	n	x	n	n	n
Fc1ccc2[nH]c3c(N4CCN(c5ccccc5)CC4)ncnc3c2c1	n	n	41.3	n	n	n
O=[N+]([O-])c1ccc(-c2nc(C(Cl)Cl)c3ccccc3n2)cc1	n	112	n	n	n	n
CCOc1cc(/C=N/NC(N)=S)cc(Br)c1OCc1ccccc1C	n	n	42.1	n	n	n
COC(=O)[C@@]1(Cc2ccccc2)[C@H]2C(=O)N(Cc3ccccc3)C(=O)[C@H]2[C@H]2CN=C(SCC3CC3)N21	n	n	n	n	n	n
CCN(CC)CCC(=O)N1C/C(=C/c2ccccc2)C(=O)/C(=C\c2ccccc2)C1	n	50.5	x	n	n	n
Cc1ccc(CSCCC(=O)NCCc2ccc(Cl)cc2)cc1	n	n	n	n	8.6	n
CCOc1cc(CNCCc2ccc(S(N)(=O)=O)cc2)ccc1OCc1ccccc1	n	x	x	5.7	n	n
O=C(CN1C(=O)c2ccccc2C1=O)NCC1CCCO1 (centres undefined)	n	x	n	n	n	n
CN(CC(=O)Nc1cccc(F)c1)C(=O)c1cccc(-n2cccc2)c1	n	n	n	n	n	n
COc1ccc(C(N)c2csc(Nc3ccc(C(F)(F)F)cn3)n2)cc1 (centres undefined)	n	n	x	n	n	n
CCCCCCCCCCCCCCCC[n+]1ccc(C(N)=O)cc1	n	x	n	n	9.2	n
CC1CC(=O)c2c(cc3c(-c4c(O)cc(O)c5c(O)c6c(cc45)OC(C)CC6=O)c(O)cc(O)c3c2O)O1 (centres undefined)	65.2	x	n	n	n	n
Cc1ccccc1N=Nc1ccc(O)c2ncccc12	n	86	x	n	n	n
COc1ccc2nc(NN=C(C)c3ccccn3)cc(C)c2c1	n	67	x	n	n	n
COc1ccc(Cc2nc3ccc(C(=O)NCc4cc(C)no4)cc3o2)cc1	n	n	n	n	n	n
COc1cc(Nc2ccn3nc(-c4ccccc4Cl)cc3n2)cc(OC)c1OC	n	n	x	n	n	n
CN1CCN(C(=O)CCCOc2ccc(Cl)cc2Cl)CC1	n	x	n	n	n	n
Cc1ccc(CN2CCN(C(=O)/C=C/[C@H]3O[C@@H](n4cc(C)c(=O)[nH]c4=O)C[C@@H]3O)CC2)cc1	x	x	x	n	x	n
COc1cccc(-c2cnc(C(O)c3ccc(C(C)(C)C)cc3)[nH]2)c1 (centres undefined)	n	n	x	n	n	n
O=C(NC1CCCCC1)C(c1ccncc1)n1c(=O)c(-c2cc3ccccc3[nH]2)nc2ccccc21 (centres undefined)	x	x	x	n	x	n
COc1ccc(N=Nc2ccc(O)c3ncccc23)cc1	n	77	n	n	n	n
COc1cc(/C=N/NC(N)=S)cc(Br)c1OCc1ccccc1F	n	x	n	n	10.5	n
SMILES	MC4R antag cAMP	H9c2 TAG inh	NTR1 agonist	aDG glyco up	MC4R barr agon	TbMetRS inhib
COc1ccc(N2CCN(S(=O)(=O)c3ccc(Cl)c(C(F)(F)F)c3)CC2)cc1	n	x	n	n	8.5	n
CCCCn1c(NC(=O)c2ccco2)c(S(=O)(=O)c2ccc(C)cc2)c2nc3ccccc3nc21	n	n	x	n	n	n
CCN(CC)CCNC(=O)c1cc2c(-c3ccc(Cl)cc3)nn(C)c2s1	n	65.1	n	n	n	n
C/C(CC1(O)C(=O)Nc2ccccc21)=N\O (centres undefined)	n	x	n	n	n	n
COc1ccc(C(O)c2nc(-c3ccccc3C)cs2)cc1 (centres undefined)	n	n	x	n	n	n
C/C(CC(=O)Nc1ccccn1)=N\NC(=O)c1cccc(C)c1	34	n	n	n	n	n
